From ChEMBL document CHEMBL1136652, “Conformationally-restricted analogues and partition coefficients of the 5-HT3 serotonin receptor ligands meta-chlorophenylbiguanide (mCPBG) and meta-chlorophenylguanidine (mCPG)” (Bioorg Med Chem Lett, 2003)

Target: Serotonin 3 (5-HT3) receptor
Test: Binding affinity for 5-HT3 receptor of NG108-15 cells using [3H]GR-65630
Assay type: cell-based
Conditions: not given
How it was run: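 Competition binding against 1 nM [3H]GR65630 (84.2 Ci/mmol; KD 0.7 nM); nonspecific binding defined with […]. Incubation 30 min at room temperature, then filtration on presoaked glass fiber filters, ice-cold buffer wash, scintillation counting. Log concentration vs percent inhibition fitted by nonlinear least squares assuming 100% maximal inhibition; Ki from IC50 via Cheng-Prusoff.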

| SMILES | Ki [µM] |
| --- | --- |
| NC1=Nc2cc(Cl)ccc2CN1 | 0.034 |
| CC1N=C(N)N=C(N)N1c1cccc(Cl)c1 (stereo not given) | > 10 |
| CC1(C)N=C(N)N=C(N)N1c1cccc(Cl)c1 | > 10 |
| Nc1nc2ccc(Cl)cc2[nH]1 | 0.725 |

The next lines start with the values.

| Ki [µM] | SMILES |
| --- | --- |
| > 10 | Nc1ncnc(Nc2cccc(Cl)c2)n1 |
| 1.46 | Nc1nccc(Nc2cccc(Cl)c2)n1 |
| > 10 | Nc1ncnc(Nc2ccc3ccccc3c2)n1 |
| > 10 | Nc1nc(Nc2cccc(Cl)c2)n[nH]1 |
| > 10 | Nc1ncnc(Nc2ccccc2)n1 [AMANOZINE] |

Test system: not listed separately
Test: Partition coefficient in an aqueous 1-octanol buffer system by the shake-flask method
Assay type: physicochemical
Conditions: 1-octanol/aqueous buffer
How it was run: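 LogP_app by shake-flask in aqueous buffer/1-octanol at pH 7.4 (ionic strength 0.10 M NaCl), 23±1.0 °C. Aqueous-phase compound concentration measured spectrophotometrically; values are means of duplicate determinations run in triplicate.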

| logD | SMILES |
| --- | --- |
| -1.17 | N=C(N)NC(=N)Nc1ccccc1 [PHENYL BIGUANIDE] |
| 1.16 | N=C(N)Nc1cc(Cl)c(Cl)c(Cl)c1 |
| 1.47 | N=C(N)NC(=N)Nc1cc(Cl)c(Cl)c(Cl)c1 |
| -0.64 | NC(N)=Nc1cccc(Cl)c1 |
| -0.38 | N=C(N)NC(=N)Nc1cccc(Cl)c1 |
| -1.32 | N=C(N)Nc1ccccc1 [PHENYLGUANIDINE] |
